High-throughput results: PubChem BioAssay, Broad Institute
Shown are actives, neighbours in structure and some others; about 2.8% of the full set was active somewhere.
CAL PDZ FP-1: CAL PDZ peptide-binding inhibitors, primary screen, biochemical, fluorescence polarization, Cer-tagged CAL PDZ, HTS. purified CAL PDZ, TMR-peptide fluorescence polarization, 1 h. hit rate 0.02% among 330,000. inhibition, % at 20 µM;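 active means highest replicate inhibition of at least 40%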
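Control set: unlabelled peptide and DMSO controls / Material: purified CerCALP PDZ construct / Timing: 1 h incubation at room temperature before polarization reading / Doses: 20 µM, one dose / Detection: fluorescence polarization (mP)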
CAL PDZ FP-2: untagged CAL PDZ binding inhibitors, primary screen, biochemical, fluorescence polarization, HTS. purified CAL PDZ, TMR-peptide fluorescence polarization, 1 h. hit rate 0.92% among 300,000. inhibition, % at 24.9 µM. Golgi-associated PDZ and coiled-coil motif-containing protein (Homo sapiens), Q9HD26;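 active means mean inhibition of at least 30% with at least half of replicates also reaching 30%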
SR-BI DiI inh: inhibitors of SR-BI mediated HDL lipid uptake, primary screen, ldlA[mSR-BI] cells, fluorescence, single point; Scavenger receptor class B member 1 (Mus musculus), Q61009; ldlA[mSR-BI] CHO cells, DiI-HDL uptake fluorescence, 3 h; inhibition, % at 12.5 µM; hit rate 0.96% among 320,000;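 active means mean replicate inhibition of at least 70% and a set share of replicates each scoring 70 or more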
SR-BI uptake up: activators of SR-BI mediated DiI-HDL uptake, primary screen, ldlA[mSR-BI] CHO cells, DiI fluorescence; 3 h; 100 = double the neutral-control signal; activation, % at 12.5 µM; hit rate 0.096% among 320,000; AID 504775, 2011;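 active means mean replicate activation of at least 60% and every replicate at or above 60%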
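Test system: SR-BI-overexpressing, LDLR-lacking CHO cells; Also added: labelled HDL, 10 µg/mL; Measured by: bottom-read cell fluorescence after medium removal, ex 550/em 595 nm; Timing: 3 h uptake period with compound, 37 °C; Buffer or medium: F12, 0.5% BSA, 25 mM HEPES; Doses: single compound concentration, delivered by pin transfer.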
dFosB act-1: activators of delta FosB homodimer, primary screen, biochemical, fluorescence polarization, TAMRA-CDK5 oligo, single point | hit rate 0.99% among 340,000 | purified delta FosB; percent of positive-control signal above neutral wells | activation, % at 25 µM | AID 493131, 2011;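 active means mean activation above about 17%, with every replicate also reaching it, limit read from the data, passing the limit was not always enough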
Target sequence (P13346 whole entry, looked up): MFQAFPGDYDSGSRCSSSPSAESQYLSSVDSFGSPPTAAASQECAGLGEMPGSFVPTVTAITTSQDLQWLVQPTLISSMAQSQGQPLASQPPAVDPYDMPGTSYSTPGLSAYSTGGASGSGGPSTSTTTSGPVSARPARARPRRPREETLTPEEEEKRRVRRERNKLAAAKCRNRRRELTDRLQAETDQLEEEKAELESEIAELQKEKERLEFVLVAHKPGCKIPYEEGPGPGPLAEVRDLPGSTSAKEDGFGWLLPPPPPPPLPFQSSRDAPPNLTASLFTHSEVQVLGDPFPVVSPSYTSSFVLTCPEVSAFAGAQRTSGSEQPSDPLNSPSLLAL
dFosB act-2: activators of mouse delta FosB DNA binding, confirmation, biochemical, fluorescence polarization, TAMRA-CDK5 oligo, cherry-picked samples; activation, % at 24.9 µM; 2,400 tested, under 10 active; purified delta FosB; normalised: neutral wells 0, positive control 100; AID 588690, 2011; shares compounds with dFosB act-1;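 active means highest replicate activation at or above 34% and every replicate reaching that threshold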;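 further: higher polarization means more probe DNA bound by delta FosB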
Each line names hits and unclear results; the compound was inactive in the other large screens (follow-up assays come after a bar, where shown).

O=C(COC(=O)c1cc(NS(=O)(=O)c2cccs2)ccc1O)Nc1ccc(F)c(F)c1F	dFosB act-1 22 | dFosB act-2 inactive
COc1ccc(NC(=O)n2ncc3c(C)cccc32)cc1OC	none (no result: SR-BI DiI inh, SR-BI uptake up)
O=C(Cc1cccc(NC(=O)C2CCN(C(=O)C3CC3)CC2)c1)Nc1cccc(C(=O)N2CCCCC2)c1	none
CCOc1ccc(CCN2C(=S)N([C@@H](CC(C)C)CN3CCCC3CN3C(=S)NC[C@@H]3Cc3ccc(O)cc3)C[C@@H]2Cc2ccccc2)cc1 (stereo partly drawn)	dFosB act-1 65 | dFosB act-2 inactive
COc1cc(NC(=O)c2cc(-c3ccc4c(c3)OCO4)on2)cc(OC)c1OC	none (no result: SR-BI DiI inh, SR-BI uptake up)
C=CC(=O)Nc1cccc(Oc2cc(Cl)nc3[nH]ccc23)c1	dFosB act-1 inconclusive
O=C(Cn1nc(-c2ccccc2)ccc1=O)Nc1ccc(NC(=O)c2ccccn2)cc1	SR-BI DiI inh 75, dFosB act-1 25 (no result: CAL PDZ FP-2) | dFosB act-2 inactive
COc1ccc(NC(=O)N2CCCCCC2)c(OC)c1	none (no result: CAL PDZ FP-2)
CCc1ccc(NC(=O)CSc2nc3n[nH]c(C)c3c(=N)n2-c2cccc(OC)c2)cc1	SR-BI uptake up 123, dFosB act-1 42 (no result: CAL PDZ FP-2) | dFosB act-2 inactive
COc1ccc(CCNC(=O)CCn2c(SCC#N)nc3ccccc3c2=O)cc1OC	dFosB act-1 22.2 | dFosB act-2 inactive
O=C(c1ccc(Cl)cc1)c1cnc(Nc2ccccc2Cl)s1	dFosB act-1 53 | dFosB act-2 inactive
Oc1ccc(Br)cc1-c1cc(-c2ccc(Cl)cc2)n[nH]1	SR-BI DiI inh 75, dFosB act-1 28 | dFosB act-2 inactive
Nc1nonc1-n1nnc(C(=O)N/N=C/c2ccccc2Cl)c1-c1ccc2c(c1)OCO2	dFosB act-1 25 | dFosB act-2 inactive
CCN1CCN(c2cc(C)c3cc(NC(=S)NCCN(C)C)ccc3n2)CC1	dFosB act-1 20 | dFosB act-2 inactive
Cc1ccc2c(c1)CCCN2C(=O)c1cc(C)on1	none
CCOc1ccc(-c2nc(CN3CCCC(C(=O)N4CCOCC4)C3)c(C)o2)cc1 (stereo not drawn)	none
Cc1ccccc1-n1nc2c(c1NC(=O)C1CCCC1)CS(=O)(=O)C2	none
COCCCNC(=O)c1sc2ncn(CC(=O)Nc3ccc(C)c(Cl)c3)c(=O)c2c1C	none
CCCSc1nc2c(cnn2-c2ccc(F)cc2)c(=O)[nH]1	dFosB act-1 48 | dFosB act-2 inactive
O=c1[nH]c(SCc2ccc(F)cc2)nc2c1cnn2-c1ccc(F)cc1	dFosB act-1 35 (no result: CAL PDZ FP-2) | dFosB act-2 inactive
O=C(Nc1ccccc1OC(F)F)c1cc2c(s1)CCC2	none
Cc1ccc(NC(=O)CCNC(=O)c2ccc(Br)cc2)cc1S(=O)(=O)N1CCCCCC1	none
COc1ccccc1N=Cc1c(C)[nH]n(-c2ccc(C)cc2C)c1=O	none
O=C(N/N=C/c1c(F)cccc1Cl)c1cc(C2CC2)[nH]n1	none
CCOc1ccc(C2C(C(=O)c3ccco3)=C(O)C(=O)N2CCCn2ccnc2)cc1OC (stereo not drawn)	none
